Measurements reported in publication PMC3726261 (Cancer, 2012).

Legend:
[1] = system: metastatic or advanced solid malignancy; assay: Tumor response; format: in vivo, human
[2] = system: adiponectin; assay: Plasma adiponectin; format: in vivo, human
Summary of the method: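 Blood was drawn at baseline (before cycle 1) and every 3 weeks thereafter from patients with advanced solid malignancies given oral drug twice daily at 0.10–1.15 mg in 21-day cycles. Plasma adiponectin was quantified by solid-phase quantitative sandwich enzyme immunoassay. A population pharmacokinetic/adiponectin model using data from every patient defined the dose–response relation and predicted the increase relative to pretreatment.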

[3] = Pharmacokinetics: plasma R-150033 by LC-MS/MS after oral efatutazone; format: in vivo, human
Summary of the method: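 Adults with advanced solid malignancies took oral doses twice daily in 21-day cycles, in cohorts of 3 to 6 at 0.10–1.15 mg. Plasma was sampled at baseline and 0.5, 1, 2, 3, 4, 6 and 8–10 h after the first dose on day 1 of cycles 1 and 2. Active metabolite R-150033 was measured by validated LC-MS/MS. AUC, Cmax and Tmax were derived; accumulation was AUC0-tau/AUC0–12, and steady state was judged from trough levels.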

[4] = system: human pancreatic and anaplastic thyroid tumor-cell cultures; settings: cited from earlier work
[5] = system: PPAR response element; settings: cited from earlier work
[6] = Patient 0020, Myxoid liposarcoma, 0.75 mg
[7] = PPAR response element activation

**Q.** What does the source list for `Cc1cc(Oc2ccc3nc(COc4ccc(CC5SC(=O)NC5=O)cc4)n(C)c3c2)cc(C)c1N` (stereo not drawn) [Efatutazone]?
**A.** No. of patients with stable disease or partial response ([1]; 0.10 mg cohort (n = 6)): 3; Treatment duration in patients with SD/PR, Maximum ([1]; 0.10 mg cohort (n = 6)): 294 days; Treatment duration in patients with SD/PR, Median ([1]; 0.10 mg cohort (n = 6)): 67.0 days; Treatment duration in patients with SD/PR, Minimum ([1]; 0.10 mg cohort (n = 6)): 66 days; No. of patients with stable disease or partial response ([1]; 0.15 mg cohort (n = 3)): 2; Treatment duration in patients with SD/PR, Maximum ([1]; 0.15 mg cohort (n = 3)): 178 days; Treatment duration in patients with SD/PR, Median ([1]; 0.15 mg cohort (n = 3)): 176.0 days; Treatment duration in patients with SD/PR, Minimum ([1]; 0.15 mg cohort (n = 3)): 173 days; No. of patients with stable disease or partial response ([1]; 0.25 mg cohort (n = 4)): 0; No. of patients with stable disease or partial response ([1]; 0.35 mg cohort (n = 3)): 1; Treatment duration in patients with SD/PR, Maximum ([1]; 0.35 mg cohort (n = 3)): 84 days; Treatment duration in patients with SD/PR, Median ([1]; 0.35 mg cohort (n = 3)): 84.0 days; Treatment duration in patients with SD/PR, Minimum ([1]; 0.35 mg cohort (n = 3)): 84 days; No. of patients with stable disease or partial response ([1]; 0.50 mg cohort (n = 6)): 3; Treatment duration in patients with SD/PR, Maximum ([1]; 0.50 mg cohort (n = 6)): 336 days; Treatment duration in patients with SD/PR, Median ([1]; 0.50 mg cohort (n = 6)): 126.0 days; Treatment duration in patients with SD/PR, Minimum ([1]; 0.50 mg cohort (n = 6)): 74 days; No. of patients with stable disease or partial response ([1]; 0.75 mg cohort (n = 3)): 1; Treatment duration in patients with SD/PR, Maximum ([1]; 0.75 mg cohort (n = 3)): 690 days; Treatment duration in patients with SD/PR, Median ([1]; 0.75 mg cohort (n = 3)): 690.0 days; Treatment duration in patients with SD/PR, Minimum ([1]; 0.75 mg cohort (n = 3)): 690 days; No. of patients with stable disease or partial response ([1]; 1.15 mg cohort (n = 3)): 1; Treatment duration in patients with SD/PR, Maximum ([1]; 1.15 mg cohort (n = 3)): 84 days; Treatment duration in patients with SD/PR, Median ([1]; 1.15 mg cohort (n = 3)): 84.0 days; Treatment duration in patients with SD/PR, Minimum ([1]; 1.15 mg cohort (n = 3)): 84 days; Patients with stable disease lasting ≥60 days ([1]; 10 of 27 evaluable patients): 37%; Number of sustained partial responses ([1]; 27 evaluable patients): 1; No. of patients with stable disease or partial response ([1]; Overall (N = 27)): 11; Treatment duration in patients with SD/PR, Maximum ([1]; Overall (N = 27)): 690 days; Treatment duration in patients with SD/PR, Median ([1]; Overall (N = 27)): 126.0 days; Treatment duration in patients with SD/PR, Minimum ([1]; Overall (N = 27)): 66 days; Treatment Duration ([1]; Patient 0001, Thymoma, 0.10 mg, stable disease): 67 days; Treatment Duration ([1]; Patient 0002, Carcinoma of unknown origin, 0.10 mg, stable disease): 66 days; Treatment Duration ([1]; Patient 0005, Cancer of the peritoneum, 0.10 mg, stable disease): 294 days; Treatment Duration ([1]; Patient 0007, Colorectal carcinoma, 0.15 mg, stable disease): 173 days; Treatment Duration ([1]; Patient 0015, Carcinoma of unknown origin, 0.35 mg, stable disease): 84 days; Treatment Duration ([1]; Patient 0017, Colorectal carcinoma, 0.50 mg, stable disease): 126 days; Treatment Duration ([1]; Patient 0018, Colorectal carcinoma, 0.50 mg, stable disease): 74 days; Time on therapy of patient with sustained partial response ([1]; Patient 20, metastatic myxoid liposarcoma): 690 days; Nadir reduction in tumor size ([1]; Patient 20, metastatic myxoid liposarcoma, June 2009): approximately 49%; Best response (RECIST) [1, 6]: partial response; Treatment Duration [1, 6]: 690 days; Fluorodeoxyglucose uptake (PET/CT) ([1]; Patient 20, November 2008): no fluorodeoxyglucose uptake in the remaining tumors; Treatment Duration ([1]; Patient 0022, Cancer of the appendix, 1.15 mg, stable disease): 84 days; Treatment Duration ([1]; Patient 0024, Carcinoma of unknown origin, 0.50 mg, stable disease): 336 days; Treatment Duration ([1]; Patient 2001, Leiomyosarcoma, 0.15 mg, stable disease): 178 days; Median overall survival ([1]; in vivo): 283 days; Median time to disease progression ([1]; in vivo): 51 days; Median treatment duration for patients with SD or PR ([1]; in vivo): 126 days; Change in adiponectin levels ([2]; after 4 weeks of treatment at all dose levels): increased; Predicted increase in adiponectin expression levels relative to pretreatment ([2]; at optimal dose, population-based pharmacokinetic/adiponectin modeling): > 90%; Dose proportionality of exposure (AUC and Cmax) ([3]; 0.10 to 1.15 mg twice daily, single and multiple doses): approximately dose proportional; Time to steady-state levels ([3]; based on trough plasma concentrations, twice daily): by week 1 of cycle 2; Proliferation of tumor-cell cultures [4]: inhibits proliferation; Potency relative to rosiglitazone [5, 7]: at least 50 ×; Potency relative to troglitazone [5, 7]: ≥ 500 ×; PPAR subtype selectivity of transcription activation ([5]; background statement, no reference given): selectively activates PPARγ-mediated transcription with little effect on other PPAR subtypes
